≈ marks a conversion by molar mass, not a printed value. Calls of active or inactive are those of the source. The rule behind the calls is not given here. Peptide text beside a SMILES is read from it. * marks the point of attachment. βNA = c1ccc2cc(N*)ccc2c1
Legend:
Klebsiella aerogenes [1] = experiment: Chemosensitization of Enterobacter aerogenes CM-64 overexpressing AcrAB-TolC assessed as decrease in nalidixic acid MIC at 63 uM relative to control; format: functional
How it was run: (§1)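 About 10^6 cells were put into 1 mL Mueller-Hinton broth with twofold serial dilutions of the antibiotic (CLSI). A fixed sub-inhibitory compound concentration was added, set without antibiotic, usually ≤1/4 MIC. Controls ran without inhibitor. Plates were read after 18 h at 37 °C. MICs are the means of three independent determinations. Activity gain = MIC without compound / MIC with compound.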

Klebsiella aerogenes [2] = experiment: Antibacterial activity against Enterobacter aerogenes CM-64 overexpressing AcrAB-TolC assessed as growth inhibition after 18 hrs by CLSI broth dilution method; format: functional; conditions: CM-64, 18 h
How it was run: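 Intrinsic MIC of each compound with no antibiotic added. About 10^6 cells were inoculated into 1 mL Mueller-Hinton broth with twofold serial dilutions, following CLSI guidelines. Plates were read after 18 h at 37 °C, in triplicate. MIC is the mean of three independent determinations.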

Klebsiella aerogenes [3] = experiment: Antibacterial activity against wild type Enterobacter aerogenes ATCC 13048 assessed as growth inhibition after 18 hrs by CLSI broth dilution method; format: functional; conditions: ATCC 13048, 18 h
How it was run: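 Broth dilution per CLSI in Mueller-Hinton broth, about 10^6 cells per 1 mL, read after 18 h at 37 °C. The compound alone, with no antibiotic, against reference strain ATCC 13048. MIC is the mean of three independent determinations.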

Klebsiella aerogenes [4] = experiment: Chemosensitization of Enterobacter aerogenes CM-64 overexpressing AcrAB-TolC assessed as decrease in chloramphenicol MIC at 63 uM relative to control; format: functional; how it was run: as §1
Klebsiella aerogenes [5] = experiment: Chemosensitization of Enterobacter aerogenes CM-64 overexpressing AcrAB-TolC assessed as decrease in sparfloxacin MIC at 63 uM relative to control; format: functional; how it was run: as §1
Klebsiella aerogenes [6] = experiment: Chemosensitization of Enterobacter aerogenes CM-64 overexpressing AcrAB-TolC assessed as decrease in chloramphenicol MIC at 200 uM relative to control; format: functional; how it was run: as §1
Klebsiella aerogenes [7] = experiment: Chemosensitization of Enterobacter aerogenes CM-64 overexpressing AcrAB-TolC assessed as decrease in sparfloxacin MIC at 200 uM relative to control; format: functional; how it was run: as §1
Klebsiella aerogenes [8] = experiment: Chemosensitization of Enterobacter aerogenes CM-64 overexpressing AcrAB-TolC assessed as decrease in nalidixic acid MIC at 200 uM relative to control; format: functional; how it was run: as §1
Klebsiella aerogenes [9] = experiment: Chemosensitization of wild type Enterobacter aerogenes ATCC 13048 assessed as decrease in nalidixic acid MIC at 63 uM relative to control; format: functional
How it was run: (§2)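 Antibiotic MIC by CLSI broth dilution: about 10^6 cells in 1 mL Mueller-Hinton broth with twofold antibiotic dilutions, 18 h at 37 °C, in triplicate. Compound held at a fixed sub-inhibitory level (≤MIC/4) set without antibiotic. Controls ran without inhibitor and without antibiotic. PAβN 50 µM served as reference. Activity gain = MIC without compound / MIC with compound. MICs are the mean of three determinations.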

Klebsiella aerogenes [10] = experiment: Chemosensitization of wild type Enterobacter aerogenes ATCC 13048 assessed as decrease in sparfloxacin MIC at 63 uM relative to control; format: functional, organism-based; how it was run: as §1
Klebsiella aerogenes [11] = experiment: Chemosensitization of wild type Enterobacter aerogenes ATCC 13048 assessed as decrease in […] at 50 uM relative to control; format: functional, organism-based
Klebsiella aerogenes [12] = experiment: Chemosensitization of wild type Enterobacter aerogenes ATCC 13048 assessed as decrease in chloramphenicol MIC at 200 uM relative to control; format: functional, organism-based; how it was run: as §2
Klebsiella aerogenes [13] = experiment: Chemosensitization of Enterobacter aerogenes CM-64 overexpressing AcrAB-TolC assessed as decrease in nalidixic acid MIC at 100 uM relative to control
Klebsiella aerogenes [14] = experiment: Chemosensitization of wild type Enterobacter aerogenes ATCC 13048 assessed as decrease in nalidixic acid MIC at 200 uM relative to control; format: functional; how it was run: as §1
Klebsiella aerogenes [15] = experiment: Chemosensitization of Enterobacter aerogenes CM-64 overexpressing AcrAB-TolC assessed as decrease in sparfloxacin MIC at 100 uM relative to control; format: functional, organism-based; how it was run: as §1
Klebsiella aerogenes [16] = experiment: Chemosensitization of Enterobacter aerogenes CM-64 overexpressing AcrAB-TolC assessed as decrease in nalidixic acid MIC at 100 uM relative to control; format: functional, organism-based; how it was run: as §1
Klebsiella aerogenes [17] = experiment: Chemosensitization of wild type Enterobacter aerogenes ATCC 13048 assessed as decrease in nalidixic acid MIC at 100 uM relative to control; format: functional; how it was run: as §1
Klebsiella aerogenes [18] = experiment: Chemosensitization of wild type Enterobacter aerogenes ATCC 13048 assessed as decrease in chloramphenicol MIC at 63 uM relative to control; format: functional, organism-based; how it was run: as §2

Row | SMILES | MIC (Klebsiella aerogenes [2]) [µM] | MIC (Klebsiella aerogenes [3]) [µM] | fold change (FC) (Klebsiella aerogenes [5]) | other results
1 | O=C(CN1C(=O)N/C(=C\c2ccc(Br)cc2)C1=O)N1CCN(CCO)CC1 | > 1250 | > 1250 |  | fold change (FC) (Klebsiella aerogenes [1]): 4
2 | O=C(CN1C(=O)N/C(=C\c2ccccc2)C1=O)N1CCN(CCO)CC1 | 250 (≈ 89.6 µg/mL) | 125 (≈ 44.8 µg/mL) | 2 | fold change (FC) (Klebsiella aerogenes [4]): 2; fold change (FC) (Klebsiella aerogenes [1]): 4
3 | CC(C)NCC(O)CN1C(=O)N/C(=C\c2ccc(Br)cc2)C1=O (centres undefined) | > 1250 | > 1250 |  | 
4 | COc1ccc(/C=C2\NC(=O)N(CC(O)CN3CCN(c4ccccc4OC)CC3)C2=O)cc1OC (centres undefined) | 1000 (≈ 497 µg/mL) | 1000 (≈ 497 µg/mL) |  | fold change (FC) (Klebsiella aerogenes [6]): 2; Activity (Klebsiella aerogenes [7]): inactive; Activity (Klebsiella aerogenes [8]): Active
5 | O=C(N[C@H](CO)[C@H](O)c1ccc([N+](=O)[O-])cc1)C(Cl)Cl [CHLORAMPHENICOL] | 256 (≈ 82.7 µg/mL) | 4 (≈ 1.29 µg/mL) |  | 
6 | COc1ccc(/C=C2\NC(=O)N(CC(O)CN3CCN(C(C)=O)CC3)C2=O)cc1 (centres undefined) | > 2000 | > 2000 |  | Activity (Klebsiella aerogenes [5]): inactive; Activity (Klebsiella aerogenes [1]): Active
7 | CCN(CC)c1ccc(/C=C2\NC(=O)N(CC(O)CN3CCN(CCO)CC3)C2=O)cc1 (centres undefined) | 250 (≈ 111 µg/mL) | 125 (≈ 55.7 µg/mL) | 4 | fold change (FC) (Klebsiella aerogenes [4]): 4; fold change (FC) (Klebsiella aerogenes [1]): 4; fold change (FC) (Klebsiella aerogenes [9]): 2
8 | COc1ccc(/C=C2\NC(=O)N(CC(O)CNC(C)C)C2=O)c(OC)c1 (centres undefined) | 250 (≈ 90.9 µg/mL) | 250 (≈ 90.9 µg/mL) | 4 | fold change (FC) (Klebsiella aerogenes [4]): 4; Activity (Klebsiella aerogenes [10]): Active; fold change (FC) (Klebsiella aerogenes [1]): 4; fold change (FC) (Klebsiella aerogenes [9]): 2
9 | N=C(N)NCCC[C@H](NC(=O)[C@@H](N)Cc1ccccc1)C(=O)Nc1ccc2ccccc2c1 [PABETAN] (H-Phe-Arg-βNA) | 5000 (≈ 2230 µg/mL) | 5000 (≈ 2230 µg/mL) |  | Activity (Klebsiella aerogenes [11]): Active
10 | COc1ccc(/C=C2\NC(=O)N(CC(O)CN3CCNCC3)C2=O)cc1.Cl.Cl (centres undefined) | > 2000 | > 2000 | 2 | 
11 | CCOc1ccccc1N1CCN(CC(O)CN2C(=O)N/C(=C\c3ccc(Cl)cc3)C2=O)CC1 (centres undefined) | 1000 (≈ 485 µg/mL) | 500 (≈ 242 µg/mL) |  | Activity (Klebsiella aerogenes [12]): Active; fold change (FC) (Klebsiella aerogenes [7]): 2; fold change (FC) (Klebsiella aerogenes [13]): 4
12 | CC(C)NCC(O)CN1C(=O)N/C(=C\c2ccc(Cl)cc2)C1=O (centres undefined) | 250 (≈ 84.5 µg/mL) | 250 (≈ 84.5 µg/mL) | 4 | fold change (FC) (Klebsiella aerogenes [4]): 4; Activity (Klebsiella aerogenes [10]): Active; Activity (Klebsiella aerogenes [1]): Active
13 | COc1ccc(/C=C2\NC(=O)N(CC(O)CN3CCOCC3)C2=O)cc1 (centres undefined) | > 2000 | > 2000 |  | Activity (Klebsiella aerogenes [5]): inactive
14 | COc1ccccc1N1CCN(CC(O)CN2C(=O)N/C(=C\c3ccccc3)C2=O)CC1 (centres undefined) | 1000 (≈ 437 µg/mL) | 500 (≈ 218 µg/mL) |  | Activity (Klebsiella aerogenes [7]): inactive; Activity (Klebsiella aerogenes [8]): Active; fold change (FC) (Klebsiella aerogenes [14]): 2
15 | COc1ccccc1N1CCN(CC(O)CN2C(=O)N/C(=C\c3ccc(Cl)cc3)C2=O)CC1 (centres undefined) | 1000 (≈ 471 µg/mL) | 500 (≈ 235 µg/mL) |  | Activity (Klebsiella aerogenes [7]): inactive; fold change (FC) (Klebsiella aerogenes [14]): 2; fold change (FC) (Klebsiella aerogenes [13]): 4
16 | COc1ccc(/C=C2\NC(=O)N(CC(O)CN3CCN(C)CC3)C2=O)cc1.Cl (centres undefined) | > 2000 | > 2000 | 2 | 
17 | C[C@@H]1CN(c2c(F)c(N)c3c(=O)c(C(=O)O)cn(C4CC4)c3c2F)C[C@H](C)N1 [SPARFLOXACIN] | 1 (≈ 0.392 µg/mL) | 0.06 (≈ 0.0235 µg/mL) |  | 
18 | COc1ccc(/C=C2\NC(=O)N(CC(O)CN3CCCCC3)C2=O)cc1 (centres undefined) | > 2000 | > 2000 |  | 
19 | COc1ccc(/C=C2\NC(=O)N(CC(O)CN3CCN(c4ccccc4)CC3)C2=O)cc1OC (centres undefined) | 500 (≈ 233 µg/mL) | 500 (≈ 233 µg/mL) |  | Activity (Klebsiella aerogenes [15]): inactive; Activity (Klebsiella aerogenes [16]): Active; fold change (FC) (Klebsiella aerogenes [17]): 2
20 | CCn1cc(C(=O)O)c(=O)c2ccc(C)nc21 [NALIDIXIC ACID] | 128 (≈ 29.7 µg/mL) | 8 (≈ 1.86 µg/mL) |  | 
21 | COc1ccc(/C=C2\NC(=O)N(CC(O)CNCCCN3CCN(C)CC3)C2=O)cc1.Cl (centres undefined) | > 2000 | > 2000 |  | Activity (Klebsiella aerogenes [18]): Active; Activity (Klebsiella aerogenes [5]): inactive; Activity (Klebsiella aerogenes [10]): Active; fold change (FC) (Klebsiella aerogenes [9]): 2
22 | O=C1N/C(=C\c2ccc(Cl)cc2)C(=O)N1CC(O)CN1CCN(CCO)CC1 (centres undefined) | 250 (≈ 102 µg/mL) | 250 (≈ 102 µg/mL) |  | Activity (Klebsiella aerogenes [5]): inactive; Activity (Klebsiella aerogenes [10]): Active; fold change (FC) (Klebsiella aerogenes [1]): 4
23 | COc1ccc(/C=C2\NC(=O)N(CC(O)CN3CCN(CCO)CC3)C2=O)c(OC)c1 (centres undefined) | 250 (≈ 109 µg/mL) | 125 (≈ 54.3 µg/mL) | 2 | fold change (FC) (Klebsiella aerogenes [4]): 4; fold change (FC) (Klebsiella aerogenes [1]): 4

From ChEMBL document CHEMBL2311434, “Search for new tools to combat Gram-negative resistant bacteria among amine derivatives of 5-arylidenehydantoin” (2013)
